Here are results for three compounds from ChEMBL document CHEMBL1141765, “Alkaloids from Alangium javanicum and Alangium grisolleoides that mediate Cu2+-dependent DNA strand scission” (J Nat Prod, 2005).

Several values for one entry are separate records, joined by “and”; a condition that tells them apart may be missing. Equal values may be shown once.

For test [1], the system named is Escherichia coli. Description: Induction of DNA strand scission activity against Escherichia coli pBR322 assessed as form 2 DNA levels at 500 uM after 60 mins by electrophoresis in absence of 20 uM Cu2+. The test is classed as functional. The essentials: (§1)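 Supercoiled pBR322 plasmid DNA (500 ng) was incubated with compound, with or without 20 µM Cu2+, in 10 mM Tris-HCl, pH 8.0. Compound came from DMSO, final DMSO ≤5%. Incubation was 37 °C for 60 min. Blank (DNA only) and Cu2+-only controls were included. Samples were run on 1.0% agarose gels with ethidium bromide in TBE, pH 8.3. Form I→Form II conversion was quantified by gel densitometry.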

Test [2] has as its system Escherichia coli. Description: Induction of DNA strand scission activity against Escherichia coli pBR322 assessed as form 2 DNA levels at 50 uM after 60 mins by electrophoresis in presence of 20 uM Cu2+. The test is classed as functional. The gist of the method:
as §1

Test [3] concerns Escherichia coli. Description: Induction of DNA strand scission activity against Escherichia coli pBR322 assessed as form 2 DNA levels at 10 uM after 60 mins by electrophoresis in presence of 20 uM Cu2+. Format: functional. The essentials: as §1
The subject of test [4] is Escherichia coli. Nature of the test: Induction of DNA strand scission activity against Escherichia coli pBR322 assessed as form 2 DNA levels at 500 uM after 60 mins by electrophoresis in presence of 20 uM Cu2+. The test is classed as functional. The gist of the method:
as §1

The subject of test [5] is Escherichia coli. Description: Induction of DNA strand scission activity against Escherichia coli pBR322 assessed as form 2 DNA levels at 100 uM after 60 mins by electrophoresis in presence of 20 uM Cu2+. The test is classed as functional. The gist of the method:
as §1

Test [6] concerns Escherichia coli. Description: Induction of DNA strand scission activity against Escherichia coli pBR322 assessed as form 2 DNA levels at 200 uM after 60 mins by electrophoresis in presence of 20 uM Cu2+. Format: functional. The gist of the method:
as §1

For test [7], the system named is Escherichia coli. Nature of the test: Induction of DNA strand scission activity against Escherichia coli pBR322 assessed as form 2 DNA levels at 200 uM after 60 mins by electrophoresis in absence of 20 uM Cu2+. The test is classed as functional. The essentials: as §1
Test [8] relates to Escherichia coli. Description: Induction of DNA strand scission activity against Escherichia coli pBR322 assessed as form 2 DNA levels at 25 uM after 60 mins by electrophoresis in presence of 20 uM Cu2+. Format: functional. The essentials:
as §1

Test [9] concerns Escherichia coli. Description: Induction of DNA strand scission activity against Escherichia coli pSP64 assessed as form 2 DNA levels at 10 uM after 2 hrs by electrophoresis in presence of equimolar amount of Cu2+.
Test [10] relates to Escherichia coli. Nature of the test: Induction of DNA strand scission activity against Escherichia coli pSP64 assessed as form 2 DNA levels at 100 uM after 2 hrs by electrophoresis in presence of equimolar amount of Cu2+.
The subject of test [11] is Escherichia coli. Nature of the test: Induction of DNA strand scission activity against Escherichia coli pSP64 assessed as form 2 DNA levels at 200 uM after 2 hrs by electrophoresis in presence of equimolar amount of Cu2+.

Turning to `C=C[C@H]1[C@H](O[C@@H]2O[C@H](CO)[C@@H](O)[C@H](O)[C@H]2O)OC=C2C(=O)N3CCc4cc(OC)c(O)cc4[C@H]3C[C@H]21`, the Activity was found to be 3% in the test on Escherichia coli [1]; 18% in the test on Escherichia coli [2]; 14% in the test with Escherichia coli [3]; 42% in the test with Escherichia coli [4]; 25% with Escherichia coli [5]; 30% in the test on Escherichia coli [6].
On to `C=C[C@H]1[C@H](O[C@@H]2O[C@H](CO)[C@@H](O)[C@H](O)[C@H]2O)OC=C2C(=O)N3CC[C@@]4(C(=O)Nc5ccccc54)[C@H]3C[C@H]21`, for which the Activity amounted to 3% in the test with Escherichia coli [7]; 20% in the test on Escherichia coli [2]; 10% in the test with Escherichia coli [3]; 29% in the test with Escherichia coli [5]; 16% in the test with Escherichia coli [8]; 0% in the test on Escherichia coli [9]. Besides, the Activity was 58% in the test on Escherichia coli [6]; 28% and 16% in the test with Escherichia coli [10]; 43% and 35% with Escherichia coli [11].
Turning to `C=C[C@H]1[C@H](O[C@@H]2O[C@H](CO)[C@@H](O)[C@H](O)[C@H]2O)OC=C2C(=O)N3CC[C@]4(C(=O)Nc5ccccc54)[C@H]3C[C@H]21`, the Activity with Escherichia coli [9] is 0%; with Escherichia coli [10], 5%; in the test with Escherichia coli [11], 7%.
